Assay results published in PubChem BioAssay AID1885 (Broad Institute, 2009).
Out of some 300,000 compounds screened, about 4,400 (1.5%) were called active. The full list was thinned out, with actives kept by preference. Unmarked numbers belong to inactive results.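 The calls were made as follows: active = mean inhibition across valid replicates above about 55% (limit read from the data); inconclusive = mean below that limit but half or more replicates reach it; inactive = mean below it, under half of replicates reach it.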

Assay: Trypanosoma cruzi replication blockers in host cells – luminescence, NIH3T3 host cells, primary screen (AID 1885);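 also: signal also drops with host cell toxicity which is not excluded here; 0% = plate median of DMSO wells and 100% = zero luminescence signal; higher percent means less beta-gal luminescence so fewer parasites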
Settings: T. cruzi beta-gal in NIH3T3, luminescence, 90 h; hits give high values; concentration not given here
Procedure, shortened: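 compound dosing = single 50 nL compound addition per well in DMSO | material = NIH/3T3 host cells with β-galactosidase reporter T. cruzi | input = 5,000 host fibroblasts per well | timing = ≥90 h infection period, 3 h prior cell attachment | read-out basis = percent inhibition of parasite-derived β-gal signal | detection = GalScreen β-gal luminescence, detergent lysis, 60 min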

Row | SMILES | inhibition
1 | O=C(CCC1CCCN(Cc2ccc(O)c(Cl)c2)C1)NCc1ccccc1F (centres undefined) | 65.4% (active)
2 | Oc1ccc(CN2CCN(c3ncccn3)CC2)cc1 | -5.02%
3 | COC(=O)[C@]1(C)N[C@H](c2ccc(-c3ccc(Cl)c(Cl)c3)cc2)[C@@H]2C(=O)N(C)C(=O)[C@@H]21 | -12.4%
4 | O=C1c2ccccc2C(=O)N1CC1c2ccccc2CCN1S(=O)(=O)c1ccccc1 (centres undefined) | -2.22%
5 | O=C(CSc1ncccn1)NCCc1ccccc1 | -13.3%
6 | Cc1nnc(N/N=C/c2ccccn2)[nH]c1=O | 60.9% (active)
7 | S=C(NCCc1ccccc1)N1CCn2cccc2C1c1ccncc1 (centres undefined) | 23.4%
8 | CCCNC(=O)CCc1c(C)nc2c(c(C)nn2-c2ccc(C)cc2)c1C | 63.7% (active)
9 | Cc1ccc(Cc2nnc(SCC(=O)Nc3ccccc3C)[nH]c2=O)cc1 | -3.22%
10 | O=C(CN1CCN(S(=O)(=O)c2ccc(F)cc2)CC1)Nc1ccccc1F | 4.08%
11 | O=C(N/N=C/c1cc(Br)c(O)c([N+](=O)[O-])c1)C(O)(c1ccccc1)c1ccccc1 | -7.65%
12 | CC(Nc1nc(N2CCOCC2)nc2ccccc12)c1ccccc1 (centres undefined) | 31.7%
13 | COC(=O)c1[nH]c2ccccc2c1NC(=O)CN1CCCc2ccccc21 | 67.6% (active)
14 | O=C(CSc1ccccn1)N1CCN(S(=O)(=O)c2ccc(Cl)cc2)CC1 | -3.29%
15 | Nc1nc(Sc2ncccc2[N+](=O)[O-])n[nH]1 | -19.9%
16 | COc1ccccc1N(CC(=O)N/N=C(\C)c1ccccc1O)S(=O)(=O)c1ccc(C)cc1 | 65.9% (active)
17 | C/[N+]([O-])=C\c1ccc([N+](=O)[O-])o1 | 67% (active)
18 | COc1ccc(CNC(=O)C2CCN(C(=O)c3ccccc3)CC2)cc1 | -1.19%
19 | CC(C)Nc1nnc(SC(C)C(=O)N(C)C2CCCCC2)s1 (centres undefined) | -3%
20 | COc1ccc(C(=O)NC(=S)N2CCCCC2c2cccnc2)cc1OC (centres undefined) | 57.2% (active)
21 | CC(C)=NN1C(=O)c2ccccc2NC1(C)C | -9.69%
22 | COc1ccc(CNc2cc(C)cc(C)c2)cc1OC | -0.404%
23 | Cc1ccc(-c2c(C)n([O-])c3c([n+]2=O)CCC3)cc1 | -4.48%
24 | O=C(Nc1ccc(C(=O)O)cc1)/C(=C\c1ccccc1)NC(=O)c1ccc(Br)cc1 | -8.09%

Row | SMILES | inhibition
25 | COc1cc(OC)c(C(=O)OC(C)C(=O)Nc2cc(C(F)(F)F)ccc2Cl)cc1OC (centres undefined) | 18.6%
26 | O=C(O)C1C2C=CC(C2)C1C(=O)NCc1ccccc1 (centres undefined) | -11.6%
27 | COc1ccc2oc(=O)cc(CN3CCOCC3)c2c1 | -6.42%
28 | N#Cc1cc([N+](=O)[O-])ccc1Oc1cccc(/C=N/NC(=O)c2ccc(Cl)cc2)c1 | 74.5% (active)
29 | CCNC(=O)COc1cc(C)c(Br)c(C)c1 | 8.23%
30 | COc1ccc(NC(=S)NCC2CCN(c3ccc(OC)cc3)C2)cc1 (centres undefined) | 6.37%
31 | O=S(=O)(c1ccccc1)N1CCC(c2ccccc2)CC1 | 0.981%
32 | COc1ccc(CNC(=O)C(=O)N2CCC3(CC2)OCCN3S(=O)(=O)c2ccc(C)cc2)cc1 | -4.09%
33 | CC(C)(C)NC(=O)CN1CCC(NC(=O)C23CC4CC(CC(C4)C2)C3)CC1 | 26.6%
34 | NC(=S)N/N=C/c1coc2cc(Cl)ccc2c1=O | -10.9%
35 | C=CCOc1cccc(CNCc2cccnc2)c1 | 17.4%
36 | COc1cc2ccccc2cc1C(=O)Nc1ccncc1 | 6.55%
37 | COC(=O)c1ccc(SCc2ccccc2)nc1 | -10.6%
38 | CN1CCN(c2ccc(S(=O)(=O)N3CCCCC3)cc2NC(=O)Cc2ccccc2F)CC1 | 45.1%
39 | CN(C)C(CNC(=O)c1cccc(S(=O)(=O)Nc2ccc(Br)cc2)c1)c1ccco1 (centres undefined) | 20.3%
40 | O=C(CCNC(=O)c1ccc(Br)cc1)Nc1cccc(S(=O)(=O)N2CCCCC2)c1 | 3.39%
41 | CCOc1ccc(NC(=O)COc2ccc(C(=O)N3CCC(C(N)=O)CC3)cc2OC)cc1 | -10.5%
42 | O=C(NCCC1CCCCN1S(=O)(=O)c1ccc(F)cc1)C(=O)NC1CC1 (centres undefined) | -6.12%
43 | Clc1c(OCCCn2ccnc2)ccc2ccccc12 | 61.3% (active)
44 | CN(C)CCCN(C(=O)c1ccc(S(=O)(=O)N2CCCCCC2)cc1)c1nc2ccc(Br)cc2s1 | 23.2%
45 | Cc1c(C)n(Cc2ccc(Cl)cc2)c2ccc(C(=O)NCCCN3CCOCC3)cc12 | 12.7%
46 | CSc1nc2ccccc2cc1/C=C(\C#N)c1ccc(Cl)cc1Cl | 4.89%
47 | O=C(NCC(c1cccs1)N1CCOCC1)c1cc(Cl)ccc1[N+](=O)[O-] (centres undefined) | -4.39%
48 | O=C(NC1CCCCC1)C1CC(=O)N(CCc2ccccc2)C1 (centres undefined) | -16.2%

Row | SMILES | inhibition
49 | CCCCCCCCCCOC(=O)Cn1c(COc2ccc(C)cc2)[n+](C)c2ccccc21 | 46.2%
50 | CC(=O)Nc1cccc(C(=O)OCC(=O)Nc2nnc(-c3ccccc3)o2)c1 | -2%
51 | CN1CCN(/N=C/c2ccc(C#N)cc2)CC1 | 48.6%
52 | O=C(Cc1ccc(S(=O)(=O)N2CCOCC2)s1)N1CCN(c2ccc(C(F)(F)F)cc2[N+](=O)[O-])CC1 | 31%
53 | CCCCCOc1ccc(CSC2=NCCN2)cc1[N+](=O)[O-] | 59.6% (active)
54 | COc1ccc(-c2cc(C(=O)N/N=C/c3cccnc3)c3ccccc3n2)c(OC)c1 | -3.19%
55 | COc1ccc(C(=O)NCC(c2ccco2)N2CCc3ccccc32)cc1OC (centres undefined) | 5.94%
56 | Cc1ccc(-c2cc(=O)[nH]c(NCc3ccccc3)n2)cc1 | -16.4%
57 | Oc1ccc(N=Nc2nccs2)c(O)c1 | 47.7%
58 | FC(F)(F)c1cccc(-c2nc(COc3ccc(Cl)cc3Cl)no2)c1 | 1.05%
59 | CCOC(=O)C[C@H]1c2ccc(C(F)(F)F)cc2S(=O)(=O)N1c1ccccc1 | -7.83%
60 | Cc1cc(OCCCCOc2ccc(C#N)cc2)ccc1[N+](=O)[O-] | 19.5%
61 | O=C(CCN1CCN(C/C=C/c2ccccc2)CC1)Nc1ccccc1Cl | 33.5%
62 | Brc1ccc(-c2csc(N/N=C/c3ccc4c(c3)OCO4)n2)cc1 | 31.5%
63 | CCOc1ccc(CCNC(=O)C(CC)n2nc(C)n3c(cc4sccc43)c2=O)cc1OCC (centres undefined) | 59.3% (active)
64 | CC(=O)/C(=N\Nc1ccc(Cl)cc1Cl)Sc1cccc2cccnc12 | 67.6% (active)
65 | Cc1sc2ncnc(N3CCC(C(=O)Nc4nc5ccc(Cl)cc5s4)CC3)c2c1C | 27%
66 | COc1ccccc1C(=O)Nc1ccc(Nc2ccccc2)cc1 | -9%
67 | COc1cc(CNCc2ccc3c(c2)OCO3)c([N+](=O)[O-])cc1OC | 9.09%
68 | O=C(N/N=C/c1ccc([N+](=O)[O-])o1)c1cn(-c2ccccc2)nc1-c1ccc(F)cc1 | 69.4% (active)
69 | O=C(COC(=O)c1ccccc1Br)Nc1nnc(-c2ccccc2)o1 | 1.76%
70 | CCN(C(=O)CSc1nnnn1-c1ccccc1OC)C1CCS(=O)(=O)C1 (centres undefined) | -11.8%
71 | OC(COc1ccc(Br)cc1)CN1CCCC1 (centres undefined) | 10.2%
72 | CCOC(=O)C1(CCOC)CCN(Cc2cc3ccccc3s2)CC1 | 6.96%

Row | SMILES | inhibition
73 | CSc1ncccc1C(=O)N1CCCC(CCC(=O)NCc2ccccc2F)C1 (centres undefined) | 2.43%
74 | O=C(NC1CCN(Cc2ccccc2)CC1)c1ccc(Oc2cc(Cl)cc(Cl)c2)o1 | 44.9%
75 | O=C1CC(Sc2ncn[nH]2)C(=O)N1c1ccccc1 (centres undefined) | 23.3%
76 | CC(=O)Nc1ccc(Nc2c3ccccc3nc3ccccc23)cc1 | 59.7% (active)
77 | COc1ccccc1CC(NC(C)=O)C(=O)NC1CCN(C(=O)Nc2ccccc2Cl)CC1 (centres undefined) | -13.9%
78 | O=C(Nc1nc2ccc([N+](=O)[O-])cc2s1)c1ccc(S(=O)(=O)N2CCCc3ccccc32)cc1 | 73.8% (active)
79 | CC1CCN(C(=O)c2cccc(S(=O)(=O)N3CCCc4ccccc43)c2)CC1 | 12.1%
80 | Cc1ccc2nc(NC(=O)C3CSC4(C)CCC(=O)N34)sc2c1 (centres undefined) | -3.69%
81 | COc1ccc(C(CNC(=O)c2cccc(NS(=O)(=O)c3ccc(C)c(F)c3)c2)N2CCCC2)cc1 (centres undefined) | -13.1%
82 | O=C(CNC(=O)c1cccnc1)N/N=C/c1cccnc1 | -1.7%
83 | O=C(c1ccc2nc(N3CCOCC3)sc2c1)N1CCN(c2ccc(Cl)cc2)CC1 | 2.47%
84 | CCC(CC)c1nnc(NC(=O)C2=COCCO2)s1 | -5.48%
85 | COc1ccccc1CCC(=O)NNC(=O)c1ccncc1 | 10.4%
86 | COc1ccc(C)cc1S(=O)(=O)Nc1cccc(Cl)c1Cl | 8.72%
87 | Cc1cccc(NC(=O)Nc2cccc(Oc3c(F)c(F)c(F)c(F)c3F)c2)c1 | 68.5% (active)
88 | CC(=O)N(CCCN(C)C)c1nc2ccc(C)cc2s1 | 57.7% (active)
89 | COCCn1nnnc1C(c1cc2ccc(OC)cc2[nH]c1=O)N1CCc2ccccc2C1 (centres undefined) | -9.17%
90 | CCOc1ccc(/C=N/NC(N)=S)cc1 | 15.1%
91 | CCOC(=O)/C(=C\c1ccc([N+](=O)[O-])cc1)C(=O)c1cc(C(C)=O)c(Nc2ccccc2)s1 | 55.8% (active)
92 | CC(C)(C)c1ccc(C(=O)NCCn2c(N)c(C#N)c3nc4ccccc4nc32)cc1 | -43.8%
93 | COc1ccccc1OCC(=O)Nc1ccccc1C(=O)NC1CC1 | -5.39%
94 | O=C(NCC(c1ccco1)N1CCc2ccccc2C1)c1ccccc1Cl (centres undefined) | -5.54%
